Data published in ChEMBL document CHEMBL1157829, “2-imino-thiazolidin-4-one derivatives as potent, orally active S1P1 receptor agonists” (J Med Chem, 2010).
Blank lines part the entries; values can stand above or below the compound they belong to. Active and inactive are the calls of the source. The calls are words filed in the database; no cut-off is given here.

What was measured:
[1] = molecular target: T1, Sphingosine 1-phosphate receptor 1 (Homo sapiens, UniProt P21453); assay: Agonist activity at human recombinant S1P1 receptor expressed in CHO cells by GTPgammaS binding assay; format: functional, cell-based
[2] = molecular target: T2, Sphingosine 1-phosphate receptor 3 (Homo sapiens, UniProt Q99500); assay: Agonist activity at human recombinant S1P3 receptor expressed in CHO cells by GTPgammaS binding assay; format: functional, cell-based
Procedure, shortened: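 Membranes from CHO cells expressing recombinant human receptor. Buffer 20 mM Hepes pH 7.4, 100 mM NaCl, 5 mM MgCl2, 0.1% fatty-acid-free BSA, 2.5% DMSO, GDP (1 uM for S1P1, 3 uM for S1P3), 50 pM 35S-GTPγS. Compound preincubated with membranes 30 min at room temperature, then 1 h with 35S-GTPγS. Reaction filtered and bound label counted. Specific binding is the 10 uM S1P signal minus the no-agonist signal. EC50 is the concentration giving 50% of specific binding; three independent assays.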

[3] = tested on: Rattus norvegicus; assay: Immunomodulatory activity in normotensive Wistar rat assessed as change in circulating lymphocytes count at 10 mg/kg, po after 3 hrs relative to control; format: functional
Procedure, shortened: (§1)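 Normotensive male Wistar rats were housed on a 12 h light/dark cycle with free chow and water. Compound was dissolved in DMSO and added to 7.5% aqueous gelatin (final 5% DMSO), then given by gavage at 10 mg/kg (n = 6). Vehicle was 95% gelatin (7.5%)/5% DMSO (n = 30). Blood was taken before dosing and at 3, 6 and 24 h and counted by hematology analyzer. Counts are % change from t = 0 h ± SEM.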

[4] = tested on: Rattus norvegicus; assay: Immunomodulatory activity in normotensive Wistar rat assessed as change in circulating lymphocytes count at 10 mg/kg, po after 6 hrs relative to control; format: functional; procedure, shortened: as §1
[5] = tested on: Rattus norvegicus; assay: Immunomodulatory activity in normotensive Wistar rat assessed as change in circulating lymphocytes count at 10 mg/kg, po after 24 hrs relative to control; format: functional; procedure, shortened: as §1
[6] = Intrinsic clearance in Wistar rat liver microsomes at 1 uM by LC-MS/MS analysis measured per mg of protein; format: ADME, Microsome
[7] = Intrinsic clearance in human liver microsomes at 1 uM by LC-MS/MS analysis measured per mg of protein; format: ADME, Microsome
[8] = Intrinsic clearance in rat hepatocytes at 1 uM by LC-MS/MS analysis measured per million cells; format: ADME, cell-based, Liver, Hepatocyte
[9] = Cmax in Wistar rat at 10 mg/kg, po and 1 mg/kg, iv; format: ADME, organism-based; settings: in vivo
Procedure, shortened: (§2)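 Male Wistar rats (n = 3) were dosed at 10 mg/kg orally and 1 mg/kg intravenously. Plasma pharmacokinetic parameters were derived from these runs.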

[10] = Bioavailability in Wistar rat at 10 mg/kg, po and 1 mg/kg, iv; format: ADME, organism-based; settings: in vivo; procedure, shortened: as §2
[11] = Half life in Wistar rat at 10 mg/kg, po and 1 mg/kg, iv; format: ADME, organism-based; settings: in vivo; procedure, shortened: as §2
[12] = Clearance in Wistar rat at 10 mg/kg, po and 1 mg/kg, iv; format: ADME, organism-based; settings: in vivo; procedure, shortened: as §2
[13] = Volume of distribution at steady state in Wistar rat at 10 mg/kg, po and 1 mg/kg, iv; format: ADME, organism-based; settings: in vivo, read-out: Vdss; procedure, shortened: as §2
[14] = Intrinsic clearance in Beagle dog liver microsomes at 1 uM by LC-MS/MS analysis measured per mg of protein; format: ADME, Canis lupus familiaris, Microsome
[15] = Intrinsic clearance in Beagle dog hepatocytes at 1 uM by LC-MS/MS analysis measured per million cells; format: ADME, cell-based, Canis lupus familiaris, Liver, Hepatocyte
[16] = Bioavailability in Wistar rat at 3 mg/kg, po and 0.3 mg/kg, iv; format: ADME, organism-based; settings: in vivo
Procedure, shortened: (§3)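 Male Wistar rats (n = 3) were dosed at 3 mg/kg orally and 0.3 mg/kg intravenously. Plasma pharmacokinetic parameters were derived from these runs.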

[17] = Cmax in Wistar rat at 3 mg/kg, po and 0.3 mg/kg, iv; format: ADME, organism-based; settings: in vivo; procedure, shortened: as §3
[18] = Half life in Wistar rat at 3 mg/kg, po and 0.3 mg/kg, iv; format: ADME, organism-based; settings: in vivo; procedure, shortened: as §3
[19] = Clearance in Wistar rat at 3 mg/kg, po and 0.3 mg/kg, iv; format: ADME, organism-based; settings: in vivo; procedure, shortened: as §3
[20] = Volume of distribution at steady state in Wistar rat at 3 mg/kg, po and 0.3 mg/kg, iv; format: ADME, organism-based; settings: in vivo, read-out: Vdss; procedure, shortened: as §3
[21] = Bioavailability in Beagle dog at 3 mg/kg, po and 0.3 mg/kg, iv; format: ADME, organism-based, Canis lupus familiaris; settings: in vivo
Procedure, shortened: (§4)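 Fed male beagle dogs (n = 3) were dosed at 3 mg/kg orally and 0.3 mg/kg intravenously. Plasma exposure was measured to derive bioavailability, Cmax, half-life, clearance and Vss.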

[22] = Cmax in Beagle dog at 3 mg/kg, po and 0.3 mg/kg, iv; format: ADME, organism-based, Canis lupus familiaris; settings: in vivo; procedure, shortened: as §4
[23] = Half life in Beagle dog at 3 mg/kg, po and 0.3 mg/kg, iv; format: ADME, organism-based, Canis lupus familiaris; settings: in vivo; procedure, shortened: as §4
[24] = Clearance in Beagle dog at 3 mg/kg, po and 0.3 mg/kg, iv; format: ADME, organism-based, Canis lupus familiaris; settings: in vivo; procedure, shortened: as §4
[25] = Volume of distribution at steady state in Beagle dog at 3 mg/kg, po and 0.3 mg/kg, iv; format: ADME, organism-based, Canis lupus familiaris; settings: in vivo, read-out: Vdss; procedure, shortened: as §4
[26] = molecular target: T1, Sphingosine 1-phosphate receptor 1; assay: Agonist activity at human recombinant S1P1 receptor expressed in HEK cells by GTPgammaS binding assay; format: functional, cell-based, HEK293
Procedure, shortened: (§5)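 Membranes from cells expressing recombinant receptor. Buffer: 20 mM Hepes pH 7.4, 100 mM NaCl, 5 mM MgCl2, 0.1% fatty-acid-free BSA, 2.5% DMSO. GDP 1 µM for S1P1, 3 µM for S1P3. Compound preincubated with membranes 30 min at RT, then 50 pM 35S-GTPγS added for 1 h at RT. Bound label collected by filtration and counted. […] Values are geometric means of independent experiments.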

[27] = molecular target: T3, Sphingosine 1-phosphate receptor 2 (Homo sapiens, UniProt O95136); assay: Agonist activity at human recombinant S1P2 receptor expressed in HEK cells by GTPgammaS binding assay; format: functional, HEK293
[28] = molecular target: T2, Sphingosine 1-phosphate receptor 3; assay: Agonist activity at human recombinant S1P3 receptor expressed in HEK cells by GTPgammaS binding assay; format: functional, HEK293; procedure, shortened: as §5
[29] = molecular target: T4, Sphingosine 1-phosphate receptor 4 (Homo sapiens, UniProt O95977); assay: Agonist activity at human recombinant S1P4 receptor expressed in CHO cells by GTPgammaS binding assay; format: functional, cell-based
T4 sequence (O95977 whole entry): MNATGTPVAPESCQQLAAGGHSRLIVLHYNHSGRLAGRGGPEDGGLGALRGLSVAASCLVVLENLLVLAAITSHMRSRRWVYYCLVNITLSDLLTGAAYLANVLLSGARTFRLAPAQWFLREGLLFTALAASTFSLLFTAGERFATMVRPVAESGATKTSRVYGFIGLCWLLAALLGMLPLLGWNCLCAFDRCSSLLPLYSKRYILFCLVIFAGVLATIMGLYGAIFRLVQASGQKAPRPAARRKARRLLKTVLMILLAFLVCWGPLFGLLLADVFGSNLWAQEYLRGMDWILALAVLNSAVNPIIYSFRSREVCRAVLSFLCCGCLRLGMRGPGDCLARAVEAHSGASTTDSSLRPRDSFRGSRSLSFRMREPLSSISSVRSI

[30] = molecular target: T5, Sphingosine 1-phosphate receptor 5 (Homo sapiens, UniProt Q9H228); assay: Agonist activity at human recombinant S1P5 receptor expressed in CHO cells by GTPgammaS binding assay; format: functional, cell-based
[31] = molecular target: T1, Sphingosine 1-phosphate receptor 1; assay: Displacement of [33P]S1P from human recombinant S1P1 receptor expressed in HEK cells by scintillation counting; format: cell-based, HEK293; settings: read-out: IC50
Procedure, shortened: (§6)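 33P-S1P binding to membranes of recombinant receptor-expressing cells. IC50 reported as the geometric mean of independent experiments, with the geometric standard deviation.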

[32] = molecular target: T3, Sphingosine 1-phosphate receptor 2; assay: Displacement of [33P]S1P from human recombinant S1P2 receptor expressed in HEK cells by scintillation counting; format: cell-based, HEK293
[33] = molecular target: T2, Sphingosine 1-phosphate receptor 3; assay: Displacement of [33P]S1P from human recombinant S1P3 receptor expressed in HEK cells by scintillation counting; format: cell-based, HEK293; settings: read-out: IC50; procedure, shortened: as §6
[34] = molecular target: T4, Sphingosine 1-phosphate receptor 4; assay: Displacement of [33P]S1P from human recombinant S1P4 receptor expressed in CHO cells by scintillation counting; format: cell-based
[35] = molecular target: T5, Sphingosine 1-phosphate receptor 5; assay: Displacement of [33P]S1P from human recombinant S1P5 receptor expressed in CHO cells by scintillation counting; format: cell-based
[36] = molecular target: T6, Sphingosine 1-phosphate receptor 4 (Homo sapiens) (UniProt O95977); assay: Agonist activity at human recombinant S1P4 receptor expressed in CHO cells at 10 uM by GTPgammaS binding assay relative to S1P; format: functional, cell-based
T6 sequence (whole entry): T4 sequence (O95977 whole entry)
Procedure, shortened: (§7)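 In the same CHO-membrane 35S-GTPγS binding assay with human receptor, maximal activity at 10 uM compound was expressed as a percentage of the effect induced by S1P.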

[37] = molecular target: T5, Sphingosine 1-phosphate receptor 5; assay: Agonist activity at human recombinant S1P5 receptor expressed in CHO cells at 10 uM by GTPgammaS binding assay relative to S1P; format: functional, cell-based; procedure, shortened: as §7
[38] = tested on: Canis familiaris; assay: Immunomodulatory activity in Beagle dog assessed as decrease in circulating lymphocytes count at 5 mg/kg, po after 24 hrs; format: functional, organism-based; set-up: dose 5 mg/kg; settings: Canis lupus familiaris
[39] = Half life in human administered as single ascending dose; format: ADME, organism-based; settings: in vivo

T2 sequence (Q99500 whole entry): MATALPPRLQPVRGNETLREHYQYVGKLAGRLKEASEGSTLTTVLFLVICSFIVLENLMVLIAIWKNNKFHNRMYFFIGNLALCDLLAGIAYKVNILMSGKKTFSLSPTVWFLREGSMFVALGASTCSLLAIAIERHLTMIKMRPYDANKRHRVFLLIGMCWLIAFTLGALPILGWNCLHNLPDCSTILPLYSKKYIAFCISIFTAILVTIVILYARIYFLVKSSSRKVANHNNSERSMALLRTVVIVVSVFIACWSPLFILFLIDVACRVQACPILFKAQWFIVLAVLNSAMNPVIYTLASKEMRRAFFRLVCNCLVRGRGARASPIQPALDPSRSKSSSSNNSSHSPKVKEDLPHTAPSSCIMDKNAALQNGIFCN
T5 sequence (Q9H228 whole entry): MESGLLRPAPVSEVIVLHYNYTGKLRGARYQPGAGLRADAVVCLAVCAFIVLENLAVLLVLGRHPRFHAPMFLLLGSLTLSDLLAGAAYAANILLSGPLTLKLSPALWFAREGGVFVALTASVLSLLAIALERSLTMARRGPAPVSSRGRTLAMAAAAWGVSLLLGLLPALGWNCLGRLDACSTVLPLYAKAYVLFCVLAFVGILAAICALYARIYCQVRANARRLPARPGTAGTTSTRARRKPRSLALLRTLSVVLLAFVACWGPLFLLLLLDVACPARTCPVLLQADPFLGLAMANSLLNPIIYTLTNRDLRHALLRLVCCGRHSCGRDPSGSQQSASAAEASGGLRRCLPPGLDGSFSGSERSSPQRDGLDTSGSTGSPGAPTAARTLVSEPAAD
T1 sequence (P21453 whole entry): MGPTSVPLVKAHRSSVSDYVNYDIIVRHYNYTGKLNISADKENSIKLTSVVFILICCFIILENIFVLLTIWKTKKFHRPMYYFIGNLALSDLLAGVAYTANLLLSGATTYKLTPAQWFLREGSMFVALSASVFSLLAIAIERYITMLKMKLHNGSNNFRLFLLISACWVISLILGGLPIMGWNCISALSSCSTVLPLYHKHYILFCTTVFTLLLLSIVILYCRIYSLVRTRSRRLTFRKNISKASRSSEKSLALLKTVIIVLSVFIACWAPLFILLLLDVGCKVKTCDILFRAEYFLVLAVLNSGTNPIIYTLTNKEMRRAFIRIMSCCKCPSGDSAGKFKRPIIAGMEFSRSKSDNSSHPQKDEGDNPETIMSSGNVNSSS
T3 sequence (O95136 whole entry): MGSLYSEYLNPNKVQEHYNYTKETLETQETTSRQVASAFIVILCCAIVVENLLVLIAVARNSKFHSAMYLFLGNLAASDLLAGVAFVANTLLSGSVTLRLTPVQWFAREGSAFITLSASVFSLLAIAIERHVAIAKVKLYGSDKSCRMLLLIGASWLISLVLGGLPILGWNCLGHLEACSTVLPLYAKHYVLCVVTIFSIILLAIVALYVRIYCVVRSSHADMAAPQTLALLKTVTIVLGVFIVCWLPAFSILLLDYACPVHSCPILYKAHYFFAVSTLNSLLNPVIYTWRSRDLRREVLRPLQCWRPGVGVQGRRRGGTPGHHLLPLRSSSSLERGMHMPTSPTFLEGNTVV

SMILES: CCC/N=C1\S/C(=C\c2ccc(OC[C@H](O)CO)c(Cl)c2)C(=O)N1c1ccccc1C [PONESIMOD]
EC50 [1]: 9.7 nM | EC50 [2]: 109 nM | Activity [3]: -64% | Activity [4]: -55% | Activity [5]: 15%

EC50 [1]: 34 nM | EC50 [2]: 139 nM | microsomal CLint at 1 µM [6]: 158 µL/min/mg | microsomal CLint at 1 µM [7]: 27 µL/min/mg | hepatocyte CLint at 1 µM [8]: 19.8 µL/min/1e6 cells | Cmax [9]: 11 ng/mL | bioavailability [10]: < 1% | half-life [11]: 42 min | clearance [12]: 105 mL/min/kg | Vd [13]: 3 L/kg
SMILES: Cc1ccccc1N1C(=O)/C(=C/c2ccc(O)c(Cl)c2)S/C1=N\C(C)C

SMILES: CCC/N=C1\S/C(=C\c2ccc(OCC(O)CO)c(Cl)c2)C(=O)N1c1ccccc1C (racemic)
EC50 [1]: 12 nM | EC50 [2]: 174 nM | Activity [3]: -67% | Activity [4]: -71% | Activity [5]: 19% | microsomal CLint at 1 µM [6]: 27 µL/min/mg | microsomal CLint at 1 µM [7]: 4 µL/min/mg | hepatocyte CLint at 1 µM [8]: 9.1 µL/min/1e6 cells | Cmax [9]: 311 ng/mL | bioavailability [10]: 90% | half-life [11]: 96 min | clearance [12]: 41 mL/min/kg | Vd [13]: 5.6 L/kg

SMILES: CCC/N=C1\S/C(=C\c2ccc(OC[C@@H](O)CO)c(Cl)c2)C(=O)N1c1ccccc1C
EC50 [1]: 9.1 nM | EC50 [2]: 123 nM | Activity [3]: -65% | Activity [4]: -63% | Activity [5]: -18% | microsomal CLint at 1 µM [6]: 56 µL/min/mg | microsomal CLint at 1 µM [14]: 7 µL/min/mg | microsomal CLint at 1 µM [7]: 4 µL/min/mg | hepatocyte CLint at 1 µM [8]: 3.7 µL/min/1e6 cells | hepatocyte CLint at 1 µM [15]: 1 µL/min/1e6 cells | bioavailability [16]: 35% | Cmax [17]: 409 ng/mL | half-life [18]: 78 min | clearance [19]: 25 mL/min/kg | Vd [20]: 3.3 L/kg | bioavailability [21]: 69% | Cmax [22]: 1360 ng/mL | half-life [23]: 600 min | clearance [24]: 1.3 mL/min/kg | Vd [25]: 0.9 L/kg | EC50 [26]: 5.7 nM | EC50 [27]: > 10 µM | EC50 [28]: 105 nM | EC50 [29]: 1110 nM | EC50 [30]: 59.1 nM | IC50 [31]: 6 nM | IC50 [32]: > 10 µM | IC50 [33]: 2070 nM | IC50 [34]: 1960 nM | IC50 [35]: 142 nM | Activity [36]: 18% | Activity [37]: 42% | Activity [38]: Active | half-life [39]: 1320 min

EC50 [1]: 251 nM | EC50 [2]: 127 nM
SMILES: COc1ccc(N2C(=O)/C(=C/c3ccc(O)c(Cl)c3)S/C2=N\C(C)C)cc1
